From ChEMBL document CHEMBL2331109, “Inhibitors of human immunodeficiency virus type 1 (HIV-1) attachment. 12. Structure-activity relationships associated with 4-fluoro-6-azaindole derivatives leading to the identification of 1-(4-benzoylpiperazin-1-yl)-2-(4-fluoro-7-[1,2,3]triazol-1-yl-1h-pyrrolo[2,3-c]pyridin-3-yl)ethane-1,2-dione …” (J Med Chem, 2013)
In brackets after ≈: the same amount, converted by molar mass.

Columns and labels:
[1] = Volume of distribution at steady state in iv dosed rat; assay type: ADME, organism-based; details: in vivo, read-out: Vdss
Procedure, shortened: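 Rats dosed intravenously in PEG 400/ethanol (90:10 v/v); steady-state volume of distribution taken from the iv plasma profile.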

[2] = Clearance in human liver microsomes; assay type: ADME, Microsome; details: read-out: CLH
[3] = Cmax in rat at 5 mg/kg, po; assay type: ADME, organism-based; design: dose 5 mg/kg, route oral; details: in vivo
Rattus norvegicus [4] = assay: (§1) AUC in rat at 5 mg/kg, po at 24 hrs; assay type: ADME, organism-based, Plasma; design: time < 24 hr, dose 5 mg/kg, route oral; details: in vivo, 24 h
Rattus norvegicus [5] = assay: (§2) Oral bioavailability in rat at 5 mg/kg; assay type: ADME, organism-based; details: in vivo
[6] = Clearance in iv dosed rat; assay type: ADME, organism-based; details: in vivo
[7] = as §1; assay type: ADME, organism-based, Plasma; design: time < 24 hr, dose 5 mg/kg, route oral; details: plasma
[8] = as §2; assay type: ADME, organism-based; details: in vivo
Plasma = assay: Plasma concentration in human at 20 mg, po administered as solution measured after 16 hrs; assay type: ADME, organism-based; details: in vivo, BLD = below limit of detection
[9] = Oral bioavailability in human at 200 mg administered as capsule formulation; assay type: ADME, organism-based; details: in vivo
Procedure, shortened: (§3)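 Healthy subjects given 200 mg as a spray-dried capsule, fasted, with plasma sampled 0–96 h. Bioavailability is relative to a 20 mg oral solution, based on dose-normalized AUC(INF).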

[10] = Half life in human at 20 mg, po administered as solution measured between 2 and 12 hrs post-dosing; assay type: ADME, organism-based; details: in vivo
[11] = Drug absorption in human colon at 200 mg, po measured between 12 to 96 hrs; assay type: ADME, organism-based; details: in vivo; procedure, shortened: as §3
[12] = Aqueous solubility of the compound; assay type: physicochemical; details: buffer

Vd [1] [L/kg]	CLint scaled [2] [mL/min/kg]	Cmax [3] [nM]	AUC (Rattus norvegicus [4]) [µM·h]	F (Rattus norvegicus [5]) [%]	SMILES	further results
0.74	< 21	326	1.5	63	CNC(=O)c1ncc(F)c2c(C(=O)C(=O)N3CCN(C(=O)c4ccccc4)CC3)c[nH]c12	
1.4	< 21	603	2.6	68	NC(=O)c1ncc(F)c2c(C(=O)C(=O)N3CCN(C(=O)c4ccccc4)CC3)c[nH]c12	
	≤ 29				O=C(C(=O)N1CCN(C(=O)c2ccccc2)CC1)c1c[nH]c2c(-c3cnccn3)ncc(F)c12	
0.25	< 21	1400	12.5	33	O=C(C(=O)N1CCN(C(=O)c2ccccc2)CC1)c1c[nH]c2c(-c3cc[nH]n3)ncc(F)c12	
	≤ 29				NC(=O)c1cc(-c2ncc(F)c3c(C(=O)C(=O)N4CCN(C(=O)c5ccccc5)CC4)c[nH]c23)n[nH]1	
	≤ 29				CNC(=O)c1cc(-c2ncc(F)c3c(C(=O)C(=O)N4CCN(C(=O)c5ccccc5)CC4)c[nH]c23)n[nH]1	
	> 29				O=C(NCCN1CCOCC1)c1cc(-c2ncc(F)c3c(C(=O)C(=O)N4CCN(C(=O)c5ccccc5)CC4)c[nH]c23)n[nH]1	
	< 21				CN(C)C(=O)c1cc(-c2ncc(F)c3c(C(=O)C(=O)N4CCN(C(=O)c5ccccc5)CC4)c[nH]c23)n[nH]1	
0.26	< 21	8760		95	O=C(C(=O)N1CCN(C(=O)c2ccccc2)CC1)c1c[nH]c2c(-n3cncn3)ncc(F)c12	
0.18	< 21		160	77	Cc1ncn(-c2ncc(F)c3c(C(=O)C(=O)N4CCN(C(=O)c5ccccc5)CC4)c[nH]c23)n1	
0.6	< 21	498	2.1	61	Cc1ccn(-c2ncc(F)c3c(C(=O)C(=O)N4CCN(C(=O)c5ccccc5)CC4)c[nH]c23)n1	
	< 21	9480			O=C(C(=O)N1CCN(C(=O)c2ccccc2)CC1)c1c[nH]c2c(-n3ccnn3)ncc(F)c12	Cp (Plasma): BLD; bioavailability [9]: 30%; half-life [10]: 1.4 h; Drug absorption [11]: Active; solubility [12]: 7 µg/mL (≈ 15.6 µM); AUC at 24 h [7]: 86 µM·h; bioavailability [8]: 64%
1.1		1890			COc1ncc(OC)c2c(C(=O)C(=O)N3CCN(C(=O)c4ccccc4)CC3)c[nH]c12	AUC at 24 h [7]: 6.3 µM·h

SMILES	Vd [1] [L/kg]	CLint scaled [2] [mL/min/kg]	Cmax [3] [nM]	AUC (Rattus norvegicus [4]) [µM·h]	F (Rattus norvegicus [5]) [%]	further results
O=C(C(=O)N1CCN(C(=O)c2ccccc2)CC1)c1c[nH]c2c(-c3cnco3)ncc(F)c12	0.14	< 21	1290			clearance [6]: 1.4 mL/min/kg; AUC at 24 h [7]: 12 µM·h; bioavailability [8]: 20%
